The results in this text go back to ChEMBL document CHEMBL3600302, “A Ligand-Based Drug Design. Discovery of 4-Trifluoromethyl-7,8-pyranocoumarin as a Selective Inhibitor of Human Cytochrome P450 1A2” (J Med Chem, 2015).

Series [1] concerns the target T1, Aryl hydrocarbon receptor (Homo sapiens, UniProt P35869).
T1 sequence (P35869 whole entry): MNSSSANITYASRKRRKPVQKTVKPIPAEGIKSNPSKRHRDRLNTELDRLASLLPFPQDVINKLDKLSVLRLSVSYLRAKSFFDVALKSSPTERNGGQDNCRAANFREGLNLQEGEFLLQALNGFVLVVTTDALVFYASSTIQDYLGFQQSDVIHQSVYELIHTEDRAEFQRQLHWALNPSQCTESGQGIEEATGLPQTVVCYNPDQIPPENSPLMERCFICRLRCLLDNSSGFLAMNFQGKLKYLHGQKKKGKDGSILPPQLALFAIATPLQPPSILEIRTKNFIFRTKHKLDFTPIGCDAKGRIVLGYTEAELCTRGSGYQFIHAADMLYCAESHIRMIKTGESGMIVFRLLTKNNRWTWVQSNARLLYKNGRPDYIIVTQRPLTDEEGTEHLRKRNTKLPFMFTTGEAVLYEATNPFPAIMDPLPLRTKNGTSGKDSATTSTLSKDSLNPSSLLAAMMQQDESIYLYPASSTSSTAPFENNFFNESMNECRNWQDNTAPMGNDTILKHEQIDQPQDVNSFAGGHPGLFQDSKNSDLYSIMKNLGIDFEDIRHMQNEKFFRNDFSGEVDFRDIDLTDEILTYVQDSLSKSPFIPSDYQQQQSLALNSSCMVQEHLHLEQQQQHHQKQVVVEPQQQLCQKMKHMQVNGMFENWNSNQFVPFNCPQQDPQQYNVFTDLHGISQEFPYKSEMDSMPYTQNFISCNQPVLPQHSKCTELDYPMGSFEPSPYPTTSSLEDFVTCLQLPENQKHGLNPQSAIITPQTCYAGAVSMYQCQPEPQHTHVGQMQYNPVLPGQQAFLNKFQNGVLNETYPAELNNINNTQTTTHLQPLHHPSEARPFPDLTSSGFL
Nature of the series: Activation of human AhR expressed in Saccharomyces cerevisiae MYA-3637 assessed as upregulation of […] at >10^-7 M by LacZ reporter assay. It is filed as ADME. In short, it runs like this:
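Yeast MYA-3637 carrying integrated human AhR (GAL promoter) and a lacZ reporter, grown on synthetic minimal medium without tryptophan, with galactose as carbon source. Compounds in DMSO were added to overnight culture in quadruplicate. Next day A600 was read, then lysis buffer (0.2% sarcosyl, 1 mM DTT, 0.4 mg/mL ONPG) was added. A405/A600 ratio was taken. βNF 10^-8 M served as positive control. At least three repeats.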
(In general: Reporter assays use an easily measured gene product as a stand-in for the process of interest.)

The target of another series is T2, CYP1A2 (Homo sapiens, UniProt P05177).
T2 sequence (P05177 whole entry): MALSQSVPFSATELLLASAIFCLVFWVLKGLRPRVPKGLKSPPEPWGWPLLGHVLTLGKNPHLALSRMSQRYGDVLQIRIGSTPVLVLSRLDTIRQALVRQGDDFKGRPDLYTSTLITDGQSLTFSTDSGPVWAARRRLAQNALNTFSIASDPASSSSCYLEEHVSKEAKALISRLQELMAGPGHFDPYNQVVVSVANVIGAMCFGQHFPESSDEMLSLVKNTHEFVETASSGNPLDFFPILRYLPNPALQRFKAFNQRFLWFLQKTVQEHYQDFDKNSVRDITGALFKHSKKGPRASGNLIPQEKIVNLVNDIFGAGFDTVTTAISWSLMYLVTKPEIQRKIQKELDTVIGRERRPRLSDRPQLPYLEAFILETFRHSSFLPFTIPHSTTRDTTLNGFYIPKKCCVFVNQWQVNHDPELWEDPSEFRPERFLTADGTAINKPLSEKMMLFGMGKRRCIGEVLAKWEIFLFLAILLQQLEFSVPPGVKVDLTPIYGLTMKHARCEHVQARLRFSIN
Nature of the series: Time-dependent inhibition of human microsomal CYP1A2-dependent methoxyresorufin-O-demethylase activity by spectrofluorimetric analysis in presence of NADPH regenerating solution. The conditions noted are these: human microsomal CYP1A2, probe methoxyresorufin (O-demethylation). In short, it runs like this: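 1A2 MROD run with NADPH at 0.0125, 0.025, 0.05 and 0.1 µM inhibitor, product monitored continuously over 6 min. Activity at different times came from first derivatives of product curves, expressed as % of control remaining. KI and limiting kinact were derived from the resulting linear plot.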

Series [2] addresses T3, Cytochrome P450 1B1 (Homo sapiens, UniProt Q16678).
T3 sequence (Q16678 whole entry): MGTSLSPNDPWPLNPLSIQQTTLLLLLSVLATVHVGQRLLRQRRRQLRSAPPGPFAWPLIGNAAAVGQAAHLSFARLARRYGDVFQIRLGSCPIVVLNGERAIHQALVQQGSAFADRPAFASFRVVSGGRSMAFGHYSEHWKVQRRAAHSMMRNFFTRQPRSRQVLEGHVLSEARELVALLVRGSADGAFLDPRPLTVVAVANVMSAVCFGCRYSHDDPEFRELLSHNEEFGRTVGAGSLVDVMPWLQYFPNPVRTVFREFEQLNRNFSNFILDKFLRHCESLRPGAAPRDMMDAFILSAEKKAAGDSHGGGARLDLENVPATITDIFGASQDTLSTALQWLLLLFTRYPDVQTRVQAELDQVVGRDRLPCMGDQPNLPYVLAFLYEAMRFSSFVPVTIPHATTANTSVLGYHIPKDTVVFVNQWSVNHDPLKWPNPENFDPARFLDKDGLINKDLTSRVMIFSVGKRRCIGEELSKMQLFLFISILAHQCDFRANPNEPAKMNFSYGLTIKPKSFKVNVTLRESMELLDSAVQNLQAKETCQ
Nature of the series: Inhibition of human microsomal CYP1B1-dependent ethoxyresorufin-O-deethylase activity at 10 nM preincubated for 5 mins followed by NADPH regenerating solution and substrate addition measured over 6 mins by spectrofluorimetric analysis. The conditions noted are these: 0.1 h, 0.01 µM. In short, it runs like this:
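Microsomal P450 in 0.1 M potassium phosphate pH 7.6 with MgCl2 and 10 nM inhibitor in DMSO, 2 mL final. Preincubated 5 min at 37 °C either with NADPH-regenerating solution, or without it, with NADPH then added at start. Reaction started with ethoxyresorufin (final 5 µM). Resorufin formation followed 6 min at 37 °C.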

The target in another series is T4, Cytochrome P450 1A2 (Homo sapiens, UniProt P05177).
T4 sequence (P05177 whole entry): T2 sequence (P05177 whole entry)
Nature of the series: Inhibition of human microsomal CYP1A2-dependent methoxyresorufin-O-demethylase activity at 10 nM measured over 6 mins by spectrofluorimetric analysis in absence of NADPH regenerating solution. The conditions noted are these: 0.1 h, 0.01 µM.

Series [3] has as its target T3, Cytochrome P450 1B1. Put plainly: Inhibition of human microsomal CYP1B1-dependent ethoxyresorufin-O-deethylase activity by spectrofluorimetric analysis in presence of NADPH regenerating solution. In short, it runs like this: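 Microsomal P450 (final 5 nM) in 0.1 M potassium phosphate pH 7.6 with MgCl2 at 37 °C. Substrate final 5 µM: ethoxyresorufin for 1A1/1B1, methoxyresorufin for 1A2. Ki was taken as the x-intercept of Dixon plots (1/v0 vs [I]). Mean ± SD of three independent experiments. Selectivity ratios are ratios of these Ki.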

In general, kinact refers to the rate constant of inactivation at saturating inhibitor. Broadly, the Ki is a measure of affinity in units of concentration, obtained from inhibition or displacement. In the case of `Cc1cc2c(ccc3c(=O)cc(-c4ccccc4)oc32)o1`, the result in series [1] was Active. Also, at CYP1A2, the kinact was 0.007 s⁻¹. Moreover, the entries for the “inhibition (INH)” value against Cytochrome P450 1B1 [2] and on Cytochrome P450 1A2 were “Not Active” and “Active”, respectively. Further, on Cytochrome P450 1B1 [3], the Ki stood at 0.18 µM.
